Activity calls are given as the source filed them. The rule behind the calls is not given here.
Columns and labels:
[1] = target: T1, Neutrophil elastase (Homo sapiens) (UniProt P08246); assay: Ratio of Kinact to Ki for human neutrophil elastase
T1 sequence (whole entry): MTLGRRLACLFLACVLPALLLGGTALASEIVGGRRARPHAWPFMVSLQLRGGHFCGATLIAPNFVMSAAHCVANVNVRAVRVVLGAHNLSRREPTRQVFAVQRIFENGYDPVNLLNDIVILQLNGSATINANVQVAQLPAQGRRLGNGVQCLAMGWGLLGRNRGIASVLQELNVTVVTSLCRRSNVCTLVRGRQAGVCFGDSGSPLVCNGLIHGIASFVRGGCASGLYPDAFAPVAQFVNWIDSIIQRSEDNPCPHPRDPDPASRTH
Method in brief: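 Progress-curve method: 10 nM HNE, MeOSuc-AAPV p-nitroanilide (105 μM) and inhibitor at several inhibitor-to-enzyme ratios in 0.1 M HEPES/0.5 M NaCl, pH 7.25, 2.5% DMSO. p-Nitroaniline release was monitored continuously at 410 nm. kobs came from nonlinear fitting of absorbance versus time; kinact/KI = kobs/[I], corrected for substrate concentration. Determined in duplicate.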

[2] = target: T2, Myeloblastin (Homo sapiens) (UniProt P24158); assay: Inhibition of human neutrophil proteinase 3 assessed as residual activity at 8.62
T2 sequence (whole entry): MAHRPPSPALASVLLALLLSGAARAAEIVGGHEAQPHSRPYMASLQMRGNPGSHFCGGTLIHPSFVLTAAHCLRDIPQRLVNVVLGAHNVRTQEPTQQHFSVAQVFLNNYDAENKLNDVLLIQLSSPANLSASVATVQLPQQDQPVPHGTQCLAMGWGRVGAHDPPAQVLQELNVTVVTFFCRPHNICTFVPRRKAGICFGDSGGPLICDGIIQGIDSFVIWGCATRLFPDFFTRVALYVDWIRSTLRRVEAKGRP
Method in brief: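 Human proteinase 3 (final 34.5 nM) was added with DTNB to 0.1 M HEPES/0.5 M NaCl, pH 7.25, containing inhibitor (final 8.62 μM, from DMSO) and Boc-Ala-Ala-NVa-SBzl. Absorbance at 410 nm was followed for 2 min against a DMSO-only hydrolysis control. % remaining activity = (v/vo)×100, mean of duplicate or triplicate runs.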

[3] = target: T1, Neutrophil elastase (Homo sapiens); assay: Inhibition of human neutrophil elastase at 7 uM; conditions: TDE = time-dependent effect
Method in brief: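 HNE (700 nM) incubated with inhibitor (7 μM) in 0.1 M HEPES/0.5 M NaCl, pH 7.25, 1% DMSO, in a constant-temperature bath. Aliquots were taken at intervals and added to MeOSuc-Ala-Ala-Pro-Val p-nitroanilide. Residual activity was read as absorbance at 410 nm over 60 s and expressed as percent remaining activity versus time.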

SMILES | Ratio [1] | percent remaining activity [2] | inhibition [3]
CC(=O)Oc1ccccc1C(=O)OCN1C(=O)[C@H](CC(C)C)N(C)S1(=O)=O | 419000 | inactive | –
CC(C)C[C@H]1C(=O)N(COC(=O)Cc2ccccc2)S(=O)(=O)N1C | 357000 | inactive | –
CC(C)C[C@H]1C(=O)N(COC(=O)c2ccccc2O)S(=O)(=O)N1C | 336000 | inactive | –
CC(C)C[C@H]1C(=O)N(COC(=O)C(C)c2ccc(Oc3ccccc3)cc2)S(=O)(=O)N1C (some centres undefined) | 501000 | inactive | –
CC(C)C[C@H]1C(=O)N(COC(=O)Cc2ccccc2Nc2c(Cl)cccc2Cl)S(=O)(=O)N1C | 981000 | inactive | tde
CC(C)C[C@H]1C(=O)N(COC(=O)Cc2ccccc2)S(=O)(=O)N1Cc1ccccc1 | 63800 | inactive | –
CC(C)Cc1ccc(C(C)C(=O)OCN2C(=O)[C@H](CC(C)C)N(C)S2(=O)=O)cc1 (some centres undefined) | 201000 | inactive | –
CC(C)C[C@H]1C(=O)N(COC(=O)C(C)c2ccc(Oc3ccccc3)cc2)S(=O)(=O)N1Cc1ccccc1 (some centres undefined) | 1770 | inactive | –
CC(C)C[C@H]1C(=O)N(COC(=O)CCc2ccccc2)S(=O)(=O)N1C | 296000 | inactive | –
CC(=O)Oc1ccccc1C(=O)OCN1C(=O)[C@H](CC(C)C)N(Cc2ccccc2)S1(=O)=O | 1.06e+06 | inactive | –
CC(C)C[C@H]1C(=O)N(COC(=O)c2ccccc2O)S(=O)(=O)N1Cc1ccccc1 | 1.09e+06 | inactive | –
CC(C)C[C@H]1C(=O)N(COC(=O)Cc2ccccc2Nc2c(Cl)cccc2Cl)S(=O)(=O)N1Cc1ccccc1 | 1330 | inactive | tde
CC(C)Cc1ccc(C(C)C(=O)OCN2C(=O)[C@H](CC(C)C)N(Cc3ccccc3)S2(=O)=O)cc1 (some centres undefined) | 1580 | inactive | –
CC(C)C[C@H]1C(=O)N(COC(=O)C(C)c2ccc(C(=O)c3ccccc3)cc2)S(=O)(=O)N1Cc1ccccc1 (some centres undefined) | 31000 | inactive | –
CC(C)C[C@H]1C(=O)N(COC(=O)CCc2ccccc2)S(=O)(=O)N1Cc1ccccc1 | 3200 | inactive | –
CC(C)C[C@H]1C(=O)N(COC(=O)C(C)c2ccc(C(=O)c3ccccc3)cc2)S(=O)(=O)N1C (some centres undefined) | 540000 | inactive | –

Reference: ChEMBL document CHEMBL1221393, “Effects of structure on inhibitory activity in a series of mechanism-based inhibitors of human neutrophil elastase” (Bioorg Med Chem, 2010)
